Test results: ChEMBL document CHEMBL4354800, “Amphiphilic nebramine-based hybrids Rescue legacy antibiotics from intrinsic resistance in multidrug-resistant Gram-negative bacilli” (Eur J Med Chem, 2019)

Assays:
Assay type in all cases: functional
Pseudomonas aeruginosa [1] = experiment: Potentiation of ciprofloxacin-induced antibacterial activity against MDR/XDR Pseudomonas aeruginosa isolate 100036 harboring GyrA T83I mutant assessed as fold reduction in ciprofloxacin MIC at 7.5 uM incubated for 18 hrs by broth microdilution method
Pseudomonas aeruginosa [2] = experiment: Potentiation of moxifloxacin-induced antibacterial activity against MDR/XDR Pseudomonas aeruginosa isolate 91433 devoid of GyrA T83I mutant assessed as fold reduction in moxifloxacin MIC at 7.5 uM incubated for 18 hrs by broth microdilution method
Outline: (§1)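 CLSI broth microdilution. Overnight cultures were set to 0.5 McFarland in saline, diluted 1:50 in Mueller-Hinton broth to a final 5 × 10^5 CFU/mL, and incubated 18 h at 37 °C against 2-fold antibiotic dilutions. A fixed adjuvant level was present throughout. MIC = lowest concentration with no visible turbidity, confirmed at 590 nm. Potentiation = fold drop in antibiotic MIC versus antibiotic alone.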

Pseudomonas aeruginosa [3] = experiment: Potentiation of moxifloxacin-induced antibacterial activity against MDR/XDR Pseudomonas aeruginosa isolate 101243 devoid of GyrA T83I mutant assessed as fold reduction in moxifloxacin MIC at 7.5 uM incubated for 18 hrs by broth microdilution method; outline: as §1
Pseudomonas aeruginosa [4] = experiment: Potentiation of minocycline-induced antibacterial activity against MDR/XDR Pseudomonas aeruginosa isolate 101243 devoid of GyrA T83I mutant assessed as fold reduction in minocycline MIC at 7.5 uM incubated for 18 hrs by broth microdilution method
Pseudomonas aeruginosa [5] = experiment: Potentiation of minocycline-induced antimicrobial activity against MDR/XDR Pseudomonas aeruginosa isolate 100036 harboring GyrA Thr83Ile mutant assessed as minocycline MIC50 incubated for 18 hrs by broth microdilution method (reference value: 16 microg/ml); settings: isolate 100036, 18 h
Pseudomonas aeruginosa [6] = experiment: Potentiation of rifampicin-induced antimicrobial activity against MDR/XDR Pseudomonas aeruginosa isolate 100036 harboring GyrA Thr83Ile mutant assessed as rifampicin MIC50 incubated for 18 hrs by broth microdilution method (reference value: 8 microg/ml); settings: isolate 100036, 18 h
Acinetobacter baumannii [7] = experiment: Antimicrobial activity against multidrug-resistant Acinetobacter baumannii AB030 incubated for 18 hrs by broth dilution method; settings: AB030, 18 h
Outline: (§2)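 Broth microdilution per CLSI: overnight cultures set to 0.5 McFarland in saline, diluted 1:50 in Mueller-Hinton broth to a final 5 × 10^5 CFU/mL, added to 2-fold serial dilutions, incubated 18 h at 37 °C; MIC is the lowest concentration without visible turbidity, confirmed at 590 nm.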

Acinetobacter baumannii [8] = experiment: Antimicrobial activity against multidrug-resistant Acinetobacter baumannii AB031 incubated for 18 hrs by broth dilution method; settings: AB031, 18 h; outline: as §2
Acinetobacter baumannii [9] = experiment: Potentiation of rifampicin-induced antibacterial activity against multidrug-resistant Acinetobacter baumannii AB027 assessed as fold reduction in rifampicin MIC at 7.5 uM incubated for 18 hrs by broth dilution method; outline: as §1
Acinetobacter baumannii [10] = experiment: Potentiation of rifampicin-induced antibacterial activity against multidrug-resistant Acinetobacter baumannii AB030 assessed as fold reduction in rifampicin MIC at 7.5 uM incubated for 18 hrs by broth dilution method; outline: as §1
Pseudomonas aeruginosa [11] = experiment: Potentiation of rifampicin-induced antimicrobial activity against MDR/XDR Pseudomonas aeruginosa isolate PA259-96918 harboring GyrA Thr83Ile mutant assessed as rifampicin MIC80 incubated for 18 hrs by broth microdilution method (reference value: 16 microg/ml); settings: isolate PA259-96918, 18 h
Pseudomonas aeruginosa [12] = experiment: Potentiation of rifampicin-induced antimicrobial activity against MDR/XDR Pseudomonas aeruginosa isolate PA262-101856 harboring GyrA Thr83Ile mutant assessed as rifampicin MIC80 incubated for 18 hrs by broth microdilution method (reference value: 16 microg/ml); settings: isolate PA262-101856, 18 h
Pseudomonas aeruginosa [13] = experiment: Potentiation of minocycline-induced antimicrobial activity against MDR/XDR Pseudomonas aeruginosa isolate 100036 harboring GyrA Thr83Ile mutant assessed as minocycline MIC80 incubated for 18 hrs by broth microdilution method (reference value: 32 microg/ml); settings: isolate 100036, 18 h
Klebsiella pneumoniae [14] = experiment: Antimicrobial activity against Klebsiella pneumoniae 113254 incubated for 18 hrs by broth dilution method; settings: Klebsiella pneumoniae, 113254, 18 h
Outline: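 CLSI broth microdilution. Overnight cultures were adjusted to 0.5 McFarland in saline, diluted 1:50 in Mueller-Hinton broth, and inoculated at a final 5 × 10^5 CFU/mL. Compounds were tested as 2-fold serial dilutions and incubated 18 h at 37 °C. MIC was the lowest concentration with no visible turbidity, confirmed by absorbance at 590 nm.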

Acinetobacter baumannii [15] = experiment: Synergistic antibacterial activity against multidrug-resistant Acinetobacter baumannii AB110193 assessed as fractional inhibitory concentration index in presence of rifampicin incubated for 18 hrs by broth dilution method
Escherichia coli [16] = experiment: Synergistic antibacterial activity against Escherichia coli ATCC 25922 assessed as fractional inhibitory concentration index in presence of minocycline incubated for 18 hrs by broth dilution method
Outline: (§3)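 Checkerboard titration of the adjuvant against the antibiotic, run under the CLSI microdilution conditions (MHB, 5 × 10^5 CFU/mL, 18 h, 37 °C). Each agent's FIC is its MIC in combination divided by its MIC alone; FICI is the sum of the two FICs. FICI ≤0.5 was read as synergy, >0.5–4.0 as no interaction, and >4.0 as antagonism.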

Escherichia coli [17] = experiment: Synergistic antibacterial activity against Escherichia coli 94474 assessed as fractional inhibitory concentration index in presence of rifampicin incubated for 18 hrs by broth dilution method; outline: as §3
Escherichia coli [18] = experiment: Synergistic antibacterial activity against Escherichia coli 107115 assessed as fractional inhibitory concentration index in presence of minocycline incubated for 18 hrs by broth dilution method; outline: as §3
Escherichia coli [19] = experiment: Potentiation of rifampicin-induced antibacterial activity against Escherichia coli 107115 assessed as fold reduction in rifampicin MIC at 4.1 uM incubated for 18 hrs by broth dilution method
Outline: (§4)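 Antibiotic MIC determined by CLSI broth microdilution (MHB, 5 × 10^5 CFU/mL, 18 h, 37 °C), once alone and once with a fixed concentration of the adjuvant. Potentiation is the ratio of the antibiotic MIC alone to its MIC in the presence of the adjuvant.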

Klebsiella pneumoniae [20] = experiment: Potentiation of minocycline-induced antibacterial activity against Klebsiella pneumoniae 113254 assessed as fold reduction in minocycline MIC at 4.1 uM incubated for 18 hrs by broth dilution method; outline: as §4
Enterobacter cloacae = experiment: Potentiation of minocycline-induced antibacterial activity against Enterobacter cloacae 117029 assessed as fold reduction in minocycline MIC at 4.1 uM incubated for 18 hrs by broth dilution method; outline: as §4
Pseudomonas aeruginosa [21] = experiment: Potentiation of ciprofloxacin-induced antibacterial activity against MDR/XDR Pseudomonas aeruginosa isolate 100036 harboring GyrA T83I mutant assessed as fold reduction in ciprofloxacin MIC at 9 uM incubated for 18 hrs by broth microdilution method
Pseudomonas aeruginosa [22] = experiment: Potentiation of ciprofloxacin-induced antibacterial activity against MDR/XDR Pseudomonas aeruginosa isolate 101243 devoid of GyrA T83I mutant assessed as fold reduction in ciprofloxacin MIC at 9 uM incubated for 18 hrs by broth microdilution method
Pseudomonas aeruginosa [23] = experiment: Potentiation of minocycline-induced antibacterial activity against MDR/XDR Pseudomonas aeruginosa isolate 101885 harboring GyrA T83I mutant assessed as fold reduction in minocycline MIC at 9 uM incubated for 18 hrs by broth microdilution method

For COc1c(N2C[C@@H]3CCCN(CCCCCCCCCCCCO[C@@H]4[C@@H](O)[C@H](N)C[C@H](N)[C@H]4O[C@H]4O[C@H](CN)[C@@H](O)C[C@H]4N)[C@@H]3C2)c(F)cc2c(=O)c(C(=O)O)cn(C3CC3)c12.Cl.Cl.Cl.Cl.Cl, the “fold change (FC)” value (Pseudomonas aeruginosa [1]) was 2, the “fold change (FC)” value (Pseudomonas aeruginosa [2]) was 16 and the “fold change (FC)” value (Pseudomonas aeruginosa [3]) was 32. For the same compound, the “fold change (FC)” value (Pseudomonas aeruginosa [4]) was 16, the MIC50 (Pseudomonas aeruginosa [5]) was 0.5 µg/mL and the MIC50 (Pseudomonas aeruginosa [6]) was 0.06 µg/mL. For the same compound, the MIC (Acinetobacter baumannii [7]) was > 16 µg/mL, the MIC (Acinetobacter baumannii [8]) was 128 µg/mL and the “fold change (FC)” value (Acinetobacter baumannii [9]) was 32. The “fold change (FC)” value (Acinetobacter baumannii [10]) was 32, the MIC80 (Pseudomonas aeruginosa [11]) was 0.13 µg/mL and the MIC80 (Pseudomonas aeruginosa [12]) was 0.13 µg/mL. It also gave an MIC80 (Pseudomonas aeruginosa [13]) of 1 µg/mL.
Cl.Cl.Cl.Cl.Cl.NC[C@H]1O[C@H](O[C@H]2[C@H](OCCCCCCCCCCCCN3CCN(c4cc5c(cc4F)c(=O)c(C(=O)O)cn5C4CC4)CC3)[C@@H](O)[C@H](N)C[C@@H]2N)[C@H](N)C[C@@H]1O was tested, and the MIC (Klebsiella pneumoniae [14]) was 128 µg/mL, the “fractional inhibitory concentration index (FICI)” value (Acinetobacter baumannii [15]) was 0.016 - 0.031 and the “fractional inhibitory concentration index (FICI)” value (Escherichia coli [16]) was 0.504. For the same compound, the “fractional inhibitory concentration index (FICI)” value (Escherichia coli [17]) was 0.004 - 0.035, the “fractional inhibitory concentration index (FICI)” value (Escherichia coli [18]) was 0.133 and the “fold change (FC)” value (Escherichia coli [19]) was “>=256”. The “fold change (FC)” value (Klebsiella pneumoniae [20]) was 2 and the “fold change (FC)” value (Enterobacter cloacae) was 16.
With Cl.Cl.Cl.Cl.Cl.Cl.NC[C@H]1O[C@H](O[C@H]2[C@H](OCCCCCCCCCCN3CCN(Cc4cccc5ccccc45)CC3)[C@@H](O)[C@H](N)C[C@@H]2N)[C@H](N)C[C@@H]1O the “fold change (FC)” value (Pseudomonas aeruginosa [21]) was 8, the “fold change (FC)” value (Pseudomonas aeruginosa [22]) was 4 and the “fold change (FC)” value (Pseudomonas aeruginosa [23]) was 64.
